Experimental data taken from ChEMBL document CHEMBL4480390, “Cink4T, a quinazolinone-based dual inhibitor of Cdk4 and tubulin polymerization, identified via ligand-based virtual screening, for efficient anticancer therapy” (Eur J Med Chem, 2019).
Calls of active or inactive are those of the source. No cut-off for these calls is given here.

Key:
[1] = biological target: CDK6/cyclin D1 (Homo sapiens, UniProt Q00534); test: Inhibition of CDK6/cyclin D1 (unknown origin) using RBER-CHKtide as substrate measured after 1 hr by ADP-glo luminescence assay; type: protein-complex assay
Outline: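 ADP-Glo kinase assay with 200 ng Cdk-cyclin enzyme, ATP (125 µM in 2.5x mix) and 25 µg substrate (RBCTF or RBER-CHKtide, per Cdk). Buffer: Tris, MgCl2, BSA, DTT, MnCl2 cofactor, DMSO. Reaction 1 h at 21°C; ADP-Glo 40 min, then detection reagent 40 min. Luminescence read. IC50 by 4-parameter fit; three independent experiments.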

[2] = biological target: T1, Cytochrome P450 1B1 (Homo sapiens, UniProt Q16678); test: Inhibition of recombinant human CYP1B1 expressed in baker's yeast-derived microsomes using 7-ethoxyresorufin as substrate by fluorescence assay
T1 sequence (Q16678 whole entry): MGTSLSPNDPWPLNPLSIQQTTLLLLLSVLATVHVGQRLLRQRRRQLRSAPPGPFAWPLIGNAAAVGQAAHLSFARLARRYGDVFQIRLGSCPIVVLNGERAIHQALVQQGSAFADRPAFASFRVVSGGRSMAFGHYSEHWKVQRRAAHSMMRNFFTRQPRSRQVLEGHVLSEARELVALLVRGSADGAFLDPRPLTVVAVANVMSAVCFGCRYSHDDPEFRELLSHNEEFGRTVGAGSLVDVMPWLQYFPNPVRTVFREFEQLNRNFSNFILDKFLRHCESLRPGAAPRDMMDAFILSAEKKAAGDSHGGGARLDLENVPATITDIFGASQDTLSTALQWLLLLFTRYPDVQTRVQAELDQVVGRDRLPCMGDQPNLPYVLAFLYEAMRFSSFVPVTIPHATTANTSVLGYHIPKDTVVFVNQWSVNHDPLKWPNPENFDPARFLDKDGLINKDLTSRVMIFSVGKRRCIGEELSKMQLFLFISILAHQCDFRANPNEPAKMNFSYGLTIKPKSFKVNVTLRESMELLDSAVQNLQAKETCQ

[3] = tested on: T47D; test: Cell cycle arrest in human T47D cells assessed as ratio of G1 to S phase at 0.75 uM measured after 18 hrs by propidium iodide staining based flow cytometry (reference value: 2.65); type: functional
[4] = tested on: T47D; test: Cell cycle arrest in human T47D cells assessed as accumulation at sub-G1 phase at 0.75 uM measured after 18 hrs by propidium iodide staining based flow cytometry relative to control; type: functional
[5] = biological target: Cyclin-dependent kinase 4/cyclin D1 (Homo sapiens) (UniProt P11802+P24385); test: Inhibition of CDK4/cyclin D1 in human T47D cells assessed as reduction in phosphorylation of pRb at Ser780 residues at 0.75 to 1.5 uM measured after 18 hrs by Western blot analysis; type: cell-based
Outline: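 T47D cells left untreated or treated 18 h at 0.75 or 1.5 µM. Western blots probed with phospho-specific pRb antibodies (Ser780, Ser795, Ser807/811) and a total-pRb antibody; HRP-conjugated secondary for detection.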

[6] = tested on: Calu-1; test: Cell cycle arrest in human Calu1 cells assessed as increase in accumulation at S phase at 0.9 uM treated 18 hrs post serum-starvation measured after 18 hrs in presence of fresh medium containing FBS by propidium iodide staining based flow cytometry relative to control; type: functional
[7] = tested on: MDA-MB-468; test: Cell cycle arrest in human MDA-MB-468 cells assessed as ratio of G1 to S phase at 22 uM measured after 18 hrs by propidium iodide staining based flow cytometry (reference value: 2.17); type: functional
[8] = tested on: MDA-MB-468; test: Cell cycle arrest in human MDA-MB-468 cells assessed as accumulation at sub-G1 phase at 10.85 uM measured after 18 hrs by propidium iodide staining based flow cytometry relative to control; type: functional
[9] = tested on: MDA-MB-468; test: Cell cycle arrest in human MDA-MB-468 cells assessed as accumulation at sub-G1 phase at 22 uM measured after 18 hrs by propidium iodide staining based flow cytometry relative to control; type: functional
[10] = tested on: A549; test: Cell cycle arrest in human A549 cells assessed as ratio of G1 to S phase at 0.8 uM measured after 18 hrs by propidium iodide staining based flow cytometry (reference value: 2.7); type: functional
[11] = tested on: A549; test: Cell cycle arrest in human A549 cells assessed as ratio of G1 to S phase at 1.6 uM measured after 18 hrs by propidium iodide staining based flow cytometry (reference value: 2.7); type: functional
[12] = tested on: A549; test: Cell cycle arrest in human A549 cells assessed as accumulation at G0/G1 phase at 0.8 uM measured after 18 hrs by propidium iodide staining based flow cytometry (reference value: 58%); type: functional
[13] = tested on: A549; test: Cell cycle arrest in human A549 cells assessed as accumulation at G0/G1 phase at 1.6 uM measured after 18 hrs by propidium iodide staining based flow cytometry (reference value: 58%); type: functional
[14] = tested on: A549; test: Cell cycle arrest in human A549 cells assessed as accumulation at S phase at 0.8 uM measured after 18 hrs by propidium iodide staining based flow cytometry (reference value: 21%); type: functional
[15] = tested on: A549; test: Cell cycle arrest in human A549 cells assessed as accumulation at S phase at 1.6 uM measured after 18 hrs by propidium iodide staining based flow cytometry (reference value: 21%); type: functional
[16] = tested on: A549; test: Cell cycle arrest in human A549 cells assessed as accumulation at G2/M phase at 0.8 uM measured after 18 hrs by propidium iodide staining based flow cytometry (reference value: 18%); type: functional
[17] = tested on: A549; test: Up regulation of cyclin-B1 expression in human A549 cells at 0.8 to 1.6 uM measured after 18 hrs by Western blot analysis; type: functional, cell-based
[18] = tested on: A549; test: Effect on CDK1 expression in human A549 cells at 0.8 to 1.6 uM measured after 18 hrs by Western blot analysis; type: functional, cell-based
[19] = tested on: A549; test: Cell cycle arrest in human A549 cells assessed as accumulation at S phase at 0.8 uM treated 32 hrs post mimosine addition measured after 18 hrs in presence of fresh medium by propidium iodide staining based flow cytometry (reference value: 23%); type: functional
[20] = tested on: A549; test: Cell cycle arrest in human A549 cells assessed as accumulation at G2/M phase at 0.8 uM treated 32 hrs post mimosine addition measured after 18 hrs in presence of fresh medium by propidium iodide staining based flow cytometry (reference value: 14%); type: functional
[21] = tested on: A549; test: Cell cycle arrest in human A549 cells assessed as ratio of G1 to S phase at 1.6 uM treated 32 hrs post mimosine addition measured after 18 hrs in presence of fresh medium by propidium iodide staining based flow cytometry (reference value: 2.5); type: functional
[22] = tested on: A549; test: Cell cycle arrest in human A549 cells assessed as accumulation at S phase at 1.6 uM treated 32 hrs post mimosine addition measured after 18 hrs in presence of fresh medium by propidium iodide staining based flow cytometry (reference value: 23%); type: functional
[23] = tested on: A549; test: Cell cycle arrest in human A549 cells assessed as accumulation at G2/M phase at 1.6 uM treated 32 hrs post mimosine addition measured after 18 hrs in presence of fresh medium by propidium iodide staining based flow cytometry (reference value: 14%); type: functional
[24] = tested on: A549; test: cells; details: Homo sapiens, A549, 72 h

Chain of CDK6/cyclin D1 (P24385 whole entry): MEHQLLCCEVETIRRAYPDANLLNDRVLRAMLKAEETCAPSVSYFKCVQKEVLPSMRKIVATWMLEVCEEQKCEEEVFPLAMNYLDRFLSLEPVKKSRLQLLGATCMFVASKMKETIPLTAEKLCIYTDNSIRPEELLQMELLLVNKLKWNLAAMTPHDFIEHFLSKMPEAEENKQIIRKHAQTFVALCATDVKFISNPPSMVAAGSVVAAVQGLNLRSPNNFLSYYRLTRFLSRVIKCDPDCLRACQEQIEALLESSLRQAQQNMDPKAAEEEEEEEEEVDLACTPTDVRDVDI
Chain of CDK6/cyclin D1 (Q00534 whole entry): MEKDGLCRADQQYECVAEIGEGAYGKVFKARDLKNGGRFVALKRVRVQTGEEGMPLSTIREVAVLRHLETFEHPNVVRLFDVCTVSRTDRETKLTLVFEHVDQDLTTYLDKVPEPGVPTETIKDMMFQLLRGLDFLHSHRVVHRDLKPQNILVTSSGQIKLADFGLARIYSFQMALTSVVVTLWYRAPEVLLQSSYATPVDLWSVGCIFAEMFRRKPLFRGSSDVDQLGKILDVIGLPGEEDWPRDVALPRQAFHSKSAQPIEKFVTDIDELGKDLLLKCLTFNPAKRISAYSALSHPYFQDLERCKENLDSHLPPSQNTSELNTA

IC50 [1]: > 100 µM | IC50 [2]: > 5 µM | inhibition [5]: Active | EC50 [24]: 0.8 µM
SMILES: O=C(COc1ccc(-c2nc3ccccc3c(=O)[nH]2)cc1)Nc1cccc(Cl)c1
Ratio [3]: 22 | Activity [4]: 0% | Activity [6]: 0.7% | Ratio [7]: 3.15 | Activity [8]: 0% | Activity [9]: 0% | Ratio [10]: 6.5 | Ratio [11]: 0.75 | Activity [12]: 65% | Activity [13]: 12% | Activity [14]: 10% | Activity [15]: 16% | Activity [16]: 28% | Activity [17]: inactive | Activity [18]: inactive | Activity [19]: 24% | Activity [20]: 35% | Ratio [21]: 0.6 | Activity [22]: 18% | Activity [23]: 68%
